PMC4090943 (Bioorganic & medicinal chemistry letters, 2014)

Key:
rat mGlu5 = rat mGlu5 (Rattus norvegicus, UniProt P31424); experiment: Calcium mobilization mGlu5 assay; type: cell-based; details: HEK293A cells expressing rat mGlu5; EC80 glutamate; average of n ≥ 3
marble burying [1] = experiment: Mouse marble burying model of anxiety; type: in vivo; details: mice, IP, 15 minute pretreatment; P < 0.05 vs. vehicle, Dunnett's test
Summary of the method: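 Naïve mice given the test compound IP, with a vehicle control group, and then placed with glass marbles in deep bedding. The read-out was the number of marbles buried. n = 7-8 per dose. Each dose group was compared with the vehicle group by Dunnett's test (P < 0.05).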

[2] = tested on: 68 clinically relevant GPCRs, ion channels, kinases, and transporters; experiment: LeadProfilingScreen radioligand binding assay panel; details: 10 μM compound; 68 targets
[3] = Rat PO tissue distribution study; type: in vivo, male Sprague-Dawley rats; details: rat PO 10 mg/kg, 60 min
Summary of the method: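 Male Sprague-Dawley rats (n=2 per time point) received a single 10 mg/kg oral dose in 10% Tween 80 in 0.5% MC. At 60 min they were euthanized and decapitated, and blood, hepatic portal vein and brain were collected. After protein precipitation, plasma and brain homogenate supernatants were analysed by LC-MS/MS.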

the other seven mGlus = experiment: Cell based functional mGlu selectivity assays; details: 10μM
[4] = non-human primate regulatory toxicology studies; cited from earlier work
marble burying [5] = details: mice; ref 7a,d; cited from earlier work

Chain of rat mGlu5 (P31424 21-1203): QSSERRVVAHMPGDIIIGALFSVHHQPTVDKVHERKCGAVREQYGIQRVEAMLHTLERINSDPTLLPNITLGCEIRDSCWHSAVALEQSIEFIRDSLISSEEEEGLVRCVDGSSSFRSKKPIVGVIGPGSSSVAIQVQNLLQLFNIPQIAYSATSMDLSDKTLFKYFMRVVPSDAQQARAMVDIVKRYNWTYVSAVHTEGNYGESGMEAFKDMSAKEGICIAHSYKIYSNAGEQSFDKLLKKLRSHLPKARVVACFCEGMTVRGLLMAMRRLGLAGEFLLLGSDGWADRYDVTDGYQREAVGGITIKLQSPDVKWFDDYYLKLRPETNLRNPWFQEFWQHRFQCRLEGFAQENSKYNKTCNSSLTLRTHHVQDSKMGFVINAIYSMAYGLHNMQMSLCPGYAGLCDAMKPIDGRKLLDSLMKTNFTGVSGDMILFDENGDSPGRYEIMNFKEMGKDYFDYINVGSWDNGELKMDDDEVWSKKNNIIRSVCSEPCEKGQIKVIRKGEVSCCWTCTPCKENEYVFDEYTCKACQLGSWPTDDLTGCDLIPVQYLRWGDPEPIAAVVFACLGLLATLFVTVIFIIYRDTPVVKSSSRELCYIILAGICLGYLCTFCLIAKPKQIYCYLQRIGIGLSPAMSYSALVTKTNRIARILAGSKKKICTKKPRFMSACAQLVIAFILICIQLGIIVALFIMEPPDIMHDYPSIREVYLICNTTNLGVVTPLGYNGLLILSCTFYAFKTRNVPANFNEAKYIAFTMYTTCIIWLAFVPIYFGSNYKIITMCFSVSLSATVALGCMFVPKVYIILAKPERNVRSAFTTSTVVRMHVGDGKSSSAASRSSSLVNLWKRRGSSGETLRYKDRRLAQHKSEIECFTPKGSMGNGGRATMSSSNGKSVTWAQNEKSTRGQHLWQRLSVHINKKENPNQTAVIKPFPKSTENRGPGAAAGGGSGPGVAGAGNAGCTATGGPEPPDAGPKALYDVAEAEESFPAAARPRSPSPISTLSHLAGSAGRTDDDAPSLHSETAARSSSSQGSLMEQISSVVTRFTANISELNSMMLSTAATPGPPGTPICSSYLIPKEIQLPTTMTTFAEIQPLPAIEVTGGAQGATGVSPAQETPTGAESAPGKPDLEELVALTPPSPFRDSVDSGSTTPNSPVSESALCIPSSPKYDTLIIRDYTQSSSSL

Row | SMILES | mGlu5 pIC50 (± SEM) (rat mGlu5) | also measured
1 | O=C(Nc1cncc(Oc2cncc(F)c2)n1)c1cccc(Cl)c1F [Compound 42] | <4.5 | 
2 | O=C(Nc1cncc(Oc2cncc(F)c2)n1)c1cc(F)cc(F)c1 [Compound 46] | <4.5 | 
3 | O=C(Nc1cncc(Oc2cncc(F)c2)n1)c1cc(Cl)cc(Cl)c1 [Compound 47] | <4.5 | 
4 | COc1cc(OC)cc(C(=O)Nc2cncc(Oc3cncc(F)c3)n2)c1 [Compound 49] | <4.5 | 
5 | N#Cc1cc(F)cc(C(=O)Nc2cncc(Oc3cncc(F)c3)n2)c1 [Compound 50] | <4.5 | 
6 | O=C(Nc1cncc(Oc2cncc(F)c2)n1)c1cccnc1 [Compound 60] | <4.5 | 
7 | O=C(Nc1cncc(Oc2cncc(F)c2)n1)c1cccnn1 [Compound 61] | <4.5 | 
8 | O=C(Nc1cncc(Oc2cncc(F)c2)n1)c1ccncn1 [Compound 63] | <4.5 | 
9 | Cc1ccc(C(=O)Nc2cncc(Oc3cncnc3)n2)s1 [Compound 65] | <4.5 | 
10 | O=C(Nc1cncc(Oc2cncnc2)n1)c1cc(Cl)ccn1 [Compound 68, 4-chloro-N-(6-(pyrimidin-5-yloxy)pyrazin-2-yl)picolinamide] |  | doses giving statistically significant inhibition of marble burying (marble burying [1]): greater than or equal to 10 mg/kg; significant responses (>50% inhibition of radioligand binding) in panel [2]: no significant responses were found; HPV (hepatic portal vein) concentration [3]: 1.31 µM; brain concentration [3]: 1450 nM; plasma concentration [3]: 920 nM; activity against the other seven mGlus (the other seven mGlus): no detectable activity
11 | O=C(c1ccc(OC(F)F)c(C#Cc2ccccn2)c1)N1Cc2cccnc2C1 [GRN-529] |  | toxicology finding [4]: biliary epithelial hyperplasia
12 | Cc1cccc(C#Cc2ccccc2)n1 [MPEP] |  | effect on marble burying (marble burying [5]): inhibit marble burying
13 | CN1CC(=O)NC1=NC(=O)Nc1cccc(Cl)c1 [fenobam] |  | effect on marble burying (marble burying [5]): inhibit marble burying
